Where no end group is shown, it is not given here.

The values that follow come from paper PMC4899269 (Structure (London, England : 1993), 2016).

One experiment concerns JAK1 FERM–SH2. The experiment in a line: Co-purification and size exclusion chromatography of JAK1/receptor complexes. It counts as binding, human. The note with it: large scale co-expression, Ni-IMAC, TEV cleavage, SDS-PAGE. Summed up: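 His-JAK1 FERM–SH2 (G35–K559) co-expressed in insect cells with one of two GST-tagged partners, co-infected at 1:1 viral ratio: GST-IFNLR1 (K250–T299), or a chimera of IFNLR residues K250–R260 fused to IL-10RA K264–K303. Lysates purified by Ni-IMAC then SEC. Complex fractions TEV-cleaved and put through a second SEC round.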
A general note: SEC sorts molecules by how far they enter the pores of the column.

For experiment [1], the target named is human JAK1 FERM–SH2 (residues 35–559), His tag released with TEV (human, UniProt P23458 35-559). The experiment in a line: SEC-MALS.
For the next experiment, the target named is JAK1 FERM–SH2 I240L (human, UniProt P23458 35-559, Ile240 to leucine). The experiment is described as follows: BLI. Background: In BLI a coated tip is dipped into the sample, and binding shifts an interference pattern.
Another experiment addresses JAK1 FERM–SH2 I240F (human, UniProt P23458 35-559, Ile240 to phenylalanine). The experiment in a line: BLI.
Experiment [2] has as its target human JAK1 FERM–SH2 (as used in BioLayer Interferometry) (human, UniProt P23458 35-559). The experiment in a line: BLI.

Chain of human JAK1 FERM–SH2 (as used in BioLayer Interferometry) (P23458 35-559): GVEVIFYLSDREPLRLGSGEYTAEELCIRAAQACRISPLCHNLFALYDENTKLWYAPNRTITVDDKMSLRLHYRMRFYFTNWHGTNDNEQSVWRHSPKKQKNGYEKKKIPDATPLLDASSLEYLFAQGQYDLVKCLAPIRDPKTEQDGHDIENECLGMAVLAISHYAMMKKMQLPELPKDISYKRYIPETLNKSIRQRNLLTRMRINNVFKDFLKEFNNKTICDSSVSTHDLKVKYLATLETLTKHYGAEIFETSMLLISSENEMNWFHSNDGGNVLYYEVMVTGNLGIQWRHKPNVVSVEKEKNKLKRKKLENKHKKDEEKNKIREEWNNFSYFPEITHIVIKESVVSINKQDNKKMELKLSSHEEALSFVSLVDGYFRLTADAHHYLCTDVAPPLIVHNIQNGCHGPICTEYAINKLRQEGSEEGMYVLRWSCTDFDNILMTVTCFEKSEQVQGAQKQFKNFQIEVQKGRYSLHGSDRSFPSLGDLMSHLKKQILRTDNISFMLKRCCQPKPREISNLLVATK
Chain of JAK1 FERM–SH2 I240L (P23458 35-559 I240L): as the sequence (P23458 35-559) above, with I206L counted along it
Chain of JAK1 FERM–SH2 I240F (P23458 35-559 I240F): as the sequence (P23458 35-559) above, with I206F counted along it
Chain of human JAK1 FERM–SH2 (residues 35–559), His tag released with TEV (P23458 35-559): as the sequence (P23458 35-559) above

Take “box2 fragment of IFNLR1: GST-tagged fragment of IFNLR1 containing box2 sequences (residues 270–299) ({GST}-SGHTHPVATFQPSRPESVNDLFLCPQKELT)”: the “complex formation with JAK1 on purification / SEC (in words)” value in the experiment on JAK1 FERM–SH2 is “did not co-purify with JAK1”.
Same read-out and setting: then “IL10RA: GST-tagged human receptor cytoplasmic fragment with putative box1 and box2 motifs ({GST}-QLYVRRRKKLPSVLLFKKPSPFIFISQRPSPETQDTIHPLDEEAFLK)”, with “formed a stable complex with JAK1”; and “peptide containing IFNLR1 box1 and box2: GST-tagged IFNLR1 box1/box2 fragment (residues 250–299), co-expressed with JAK1 ({GST}-KTLMGNPWFQRAKMPRALDFSGHTHPVATFQPSRPESVNDLFLCPQKELT)”, with “form a stable complex with JAK1”.

B1: IFNLR1 box1/box2 peptide (residues 250–299), GST released with TEV (peptide, UniProt Q8IU57 250-299, looked up)
chain: KTLMGNPWFQRAKMPRALDFSGHTHPVATFQPSRPESVNDLFLCPQKELT
B1: the stoichiometry N (as a rule, the number of molecules, sites or subunits per partner or assembly) in experiment [1] stood at 1.

B2: biotinylated IFNLR1 box1 peptide (residues 250–270) (peptide, UniProt Q8IU57 250-270, looked up)
peptide: KTLMGNPWFQRAKMPRALDFS
modifications: also: biotin, position not given here
For the molecule B2, the binding result with JAK1 FERM–SH2 I240L is recorded as “binds”. In addition, in the experiment with JAK1 FERM–SH2 I240F, the binding result is on record as “binds”. Besides, in experiment [2], the koff (as a rule, the rate constant with which the complex falls apart) was found to be 0.089 s⁻¹ and the kon (usually the second-order rate constant of association) is 72500 M⁻¹ s⁻¹.

B3: biotinylated IFNLR1 box1/box2 peptide (residues 250–299) (peptide, UniProt Q8IU57 250-299, looked up)
peptide: B1 chain
modifications: also: biotin, position not given here
In experiment [2], B3 yielded a koff of 0.00355 s⁻¹ and a kon of 50400 M⁻¹ s⁻¹.

B4: biotinylated IFNLR1 box1Δbox2 peptide (residues 250–289) (peptide, UniProt Q8IU57 250-289, looked up)
peptide: KTLMGNPWFQRAKMPRALDFSGHTHPVATFQPSRPESVND
modifications: also: biotin, position not given here
With B4, in experiment [2], the koff is 0.0544 s⁻¹ and the kon was found to be 34600 M⁻¹ s⁻¹.
